# Screens (PubChem)
# SR-BI DiI-HDL act = SR-BI HDL lipid transfer activation. activation, % at 12.5 µM. CHO ldlA[mSR-BI] cells, DiI-HDL uptake fluorescence, 3 h; 100 = double the neutral-control signal. 320,000 compounds, 0.096% hits;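 active = mean replicate activation of at least 60% and every replicate at or above 60%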;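 also: 0% = median plate neutral-control signal and 100% = twice that signal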
#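 Assay system: LDL receptor-deficient CHO ldlA cells overexpressing murine SR-BI / Medium: BSA-supplemented, HEPES-buffered Ham's F12, pH 7.4 / Probe or stimulus: DiI-labelled HDL at 10 µg/mL final / Timing: compound with DiI-HDL co-incubation, 3 h at 37 °C / Technique: bottom-read cell fluorescence after medium removal, ex 550/em 595 nm / Measure: HDL uptake via cellular fluorescence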
# miR122 inh = miR-122 inhibition in Huh7 cells | Huh7 miR-122 Renilla luciferase sensor, 48 h; neutral wells = 0, positive control = 100 | activation (reporter increase), % at 12.5 µM | 340,000 compounds, 0.3% hits | AID 602342;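 active = mean replicate activation score at least 90 and every replicate individually at or above 90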;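 also: higher luciferase means less miR-122 activity so hits act as miR-122 inhibitors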
# SR-BI DiI inh = inhibitors of mouse SR-BI mediated HDL lipid uptake. inhibition, % at 12.5 µM. Q61009. 320,000 compounds, 0.96% hits. ldlA[mSR-BI] CHO cells, DiI-HDL uptake fluorescence, 3 h;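 active = mean replicate inhibition of at least 70% and a set share of replicates each scoring 70 or more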;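 also: 0% = median of neutral control wells and 100% = median of positive control wells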
# Target sequence (Q61009 whole entry, looked up): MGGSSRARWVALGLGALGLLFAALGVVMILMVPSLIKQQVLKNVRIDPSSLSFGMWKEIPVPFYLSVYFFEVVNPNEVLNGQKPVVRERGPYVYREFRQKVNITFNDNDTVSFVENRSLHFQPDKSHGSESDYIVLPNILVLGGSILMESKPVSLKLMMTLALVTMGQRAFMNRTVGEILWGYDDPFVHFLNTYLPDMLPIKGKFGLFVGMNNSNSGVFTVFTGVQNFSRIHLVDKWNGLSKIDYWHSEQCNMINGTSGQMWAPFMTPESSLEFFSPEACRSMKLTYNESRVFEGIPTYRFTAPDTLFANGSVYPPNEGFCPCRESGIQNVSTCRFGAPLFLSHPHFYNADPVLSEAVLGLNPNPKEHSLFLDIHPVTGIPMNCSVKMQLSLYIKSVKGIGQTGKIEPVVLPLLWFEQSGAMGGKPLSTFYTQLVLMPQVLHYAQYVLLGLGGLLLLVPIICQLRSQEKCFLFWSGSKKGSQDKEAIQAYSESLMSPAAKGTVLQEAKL
# ARNT TACC3 PPI = disrupts binding between human ARNT and TACC3; inhibition, % at 9.99 µM; AID 623870; AlphaScreen His-ARNT PAS-B/GST-TACC3 binding, luminescence; TACC3 fragment carries E629A point mutation; Q9Y6A5; 390,000 compounds, 0.66% hits;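 active = mean inhibition of replicates at least 50% and at least half of replicates each reaching 50%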;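 also: 0% = complete ARNT plus TACC3 wells and 100% = ARNT alone without TACC3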
# CAL PDZ FP-1 = human CAL PDZ-peptide interaction inhibition | purified CAL PDZ, TMR-peptide fluorescence polarization, 1 h | inhibition, % at 20 µM | 330,000 compounds, 0.02% hits;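 active = highest replicate inhibition of at least 40%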;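 also: plate controls were DMSO neutral control wells for no effect and unlabeled competitor peptide control wells for full effect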
#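 Read-out basis: mP drop reported as inhibition | Assay system: Tagged CAL PDZ protein CerCALP, purified | Benchmarks: Unlabelled peptide for full inhibition, DMSO wells as neutral | Schedule: 1 h incubation at room temperature before polarization reading | Buffer or medium: Sodium phosphate/NaCl buffer pH 7.4 with TCEP, IgG, Thesit | Doses: Single point, 20 µM | Measured by: Fluorescence polarization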
# CAL PDZ FP-2 = blocks peptide binding to the human CAL PDZ domain; AID 602252; purified CAL PDZ, TMR-peptide fluorescence polarization, 1 h; Q9HD26; inhibition, % at 24.9 µM; 300,000 compounds, 0.92% hits;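 active = mean inhibition of at least 30% with at least half of replicates also reaching 30%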;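 also: 0% = DMSO neutral control and 100% = excess unlabeled competitor peptide PRC23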
# Starred values were filed as active, the others as inactive; . = no result given; + = active, no number; [ ] = dose if it differs, or a comment. Sampled rows, rich in hits. Any-hit rate of the full collection: about 2.1%.
SMILES,SR-BI DiI-HDL act,miR122 inh,SR-BI DiI inh,ARNT TACC3 PPI,CAL PDZ FP-1,CAL PDZ FP-2
C[C@@H]1CCCCO[C@@H](CN(C)S(=O)(=O)c2ccc(F)cc2)[C@H](C)CN([C@@H](C)CO)C(=O)c2cc(NC(=O)c3ccccc3)ccc2O1,.,-8[16.7 µM],.,-4,.,.
CN(C)S(=O)(=O)c1cccc(NC(=O)c2cccc(S(=O)(=O)N3CCc4ccccc43)c2)c1,-61,-4,61,4,-1,3
COc1ccc(NS(=O)(=O)c2cc(Br)cc3c2N(C(C)=O)CC3)cc1,-3,189*,3,1,-5,-3
CCCN1C(=O)/C(=C/c2ccc(N3CCCC3)c(C)c2)NC1=S,-87,-6,87*,1,-5,0
Nc1nc2ccc(C(=O)N3CCCCC3)cc2s1,.,5,.,47*,-3,-2
O=C(C[C@H]1CC[C@@H]2[C@H](COC[C@H](O)CN2C(=O)C2CCCC2)O1)NCc1ccncc1,.,122*[16.7 µM],.,6,.,.
O=C(COc1cccc2cccnc12)N/N=C/c1ccccc1O,.,.,.,7,-5,-2
COc1ccc(N(CC(=O)NC2CCCC2)C(=O)Cn2nnc(-c3ccc(C)o3)n2)cc1,.,2,.,-2,-3,3
O=c1c2[nH]c3ccc(Br)cc3c2ncn1CCCn1ccnc1,1,2,-1,79*,-1,2
CCOc1ccc(/C=C(\C#N)C(=O)Nc2cccnc2)cc1,8,-2,-8,0,-1,2
CCN(CC)c1ccc(C(=O)NNC(=O)CCl)cc1,.,4,.,-1,-1,1
O=C1Nc2ccc(Br)cc2C12NNc1ccccc1O2 (stereo not drawn),-90,-4,90*,-12,2,-1
Cc1ccc(S(=O)(=O)N2CCOCC2)cc1C(=O)N1CCN(c2ncccn2)CC1,14,-7,-14,29,0,51*
O=C(O)CSc1cc(NS(=O)(=O)c2ccc(Cl)cc2)c2ccccc2c1O,0,.,0,48*,36,7
CCOC(=O)c1cc2c(C(F)(F)F)cc(-c3ccccc3)nc2o1,-76,.,76*,-34,0,.
CC1C=NC(S(=O)(=O)N2CC[C@@H]3[C@H]2c2cc(-c4ccccc4)ccc2N(C)[C@H]3CO)=N1 (stereo partly drawn),.,13[16.7 µM],.,11,.,.
C[C@@H]1CN([C@H](C)CO)C(=O)c2cccc(NS(=O)(=O)c3cn(C)cn3)c2O[C@H]1CN(C)C(=O)Nc1ccc(C(F)(F)F)cc1,.,2[16.7 µM],.,-8,.,.
COc1cc(/C=C2\NC(=S)N(C)C2=O)ccc1OCc1ccccc1F,-77,.,77*,-2,0,-5
CN(CCc1cnn(C)c1)Cc1cn(C)nc1-c1ccc2c(c1)OCCO2,32,.,-32,.,-1,-2
COc1cccc(S(=O)(=O)N[C@@H]2C=C[C@@H](CC(=O)NCc3ccccc3)O[C@@H]2CO)c1,.,.,.,1,.,.
CS(=O)(=O)Nc1ccc(C2=NN(C(=O)c3ccco3)C(c3ccccc3)C2)cc1 (stereo not drawn),-5,-9,5,-6,-2,-6
CCN(CC)c1ccc(/C=N/N2CCN(c3ccccn3)CC2)cc1,4,-5,-4,0,0,43*
CC1CCCCN1C(=O)c1cccc(NC(=O)c2ccccc2)c1 (stereo not drawn),-26,.,26,-1,-1,76*
O=C(/C(N=Nc1cccc(C(F)(F)F)c1)=C(/O)c1cccs1)C(F)(F)F,4,.,-4,8,1,68*
Cc1ccc(O)c(NS(=O)(=O)c2cccc3nsnc23)c1,7,10,-7,11,0,7
SMILES,SR-BI DiI-HDL act,miR122 inh,SR-BI DiI inh,ARNT TACC3 PPI,CAL PDZ FP-1,CAL PDZ FP-2
Cc1cc(NC2=CC(=O)C(=O)c3ccccc32)no1,-1,0,1,37*,1,1
COCc1nnc(NS(=O)(=O)c2c(C)cc(C)cc2C)s1,26,-14,-26,-30,.,35*
CN(C)S(=O)(=O)N1CCN(S(=O)(=O)c2ccccc2)CC1,19,-4,-19,1,0,59*
CO[C@@H]1CN(C)C(=O)c2cc(NC(C)=O)ccc2OC[C@H](C)N(C(=O)c2ccccn2)C[C@H]1C,.,7[16.7 µM],.,2,.,.
C[C@H]1CN([C@@H](C)CO)S(=O)(=O)c2ccc(C3=CCCCC3)cc2O[C@@H]1CN(C)Cc1ccncc1,.,7[16.7 µM],.,4,.,.
CCNC(=O)C[C@@H]1CC[C@@H]2[C@H](COC[C@H](O)CN2C(=O)Nc2c(C)noc2C)O1,.,-6[16.7 µM],.,18,.,.
COc1ccc(COCC(O)CN2CCOCC2)cc1OC (stereo not drawn),19,0,-19,-11,1,0
Cc1nn(-c2ccccc2)c2nc(-c3cccs3)cc(C(=O)NN)c12,-84,.,84*,-3,-2,-5
O=C(N[C@@H]1CC[C@H](CCNS(=O)(=O)c2ccccc2Cl)O[C@H]1CO)c1ccc(F)cc1,.,.,.,-42,.,.
CCCC(=O)NC1=C(Cl)C(=O)c2ccccc2C1=O,22,.,-22,25*,6,-1
COc1ccccc1/C=C/C=N/NC(=O)c1cc(-c2ccc(C)o2)[nH]n1,-49,4,49,4,-4,62*
O=C1C2C3CC(C(Br)C3Br)C2C(=O)N1c1ccccn1 (stereo not drawn),28,-9,-28,-5,-1,44*
CN(C)c1ccc(/C=N/NC(=O)c2ccc(CN3CCOCC3)cc2)cc1Br,-84,-4,84*,.,-5,12
CCCCCCSc1ccc(-c2nc3ccc(Cl)cn3c2NCCCC)cc1OC,-28,6,28,-8,1,1
Cc1ccc(NC(=O)CSc2nc3nc(C)cc(C)c3c(=O)[nH]2)cc1,16,1,-16,-3,.,37*
CCc1ccc2c(c1)NC(=O)C2(C)Cc1ccc(F)cc1 (stereo not drawn),.,-4,.,.,.,.
COc1c(Cl)cc(Br)c(OC)c1C(=O)NC(=O)Nc1nc(C)cc(C)n1,-21,.,21,-3,-1,83*
Cc1ccc(NC(=O)c2ccccc2OCC(=O)c2ccccc2)cc1,-78,-11,78*,0,-1,-4
Oc1ccc(C[C@@H](CN2CCC[C@@H]2CN2C(=S)NC[C@@H]2Cc2ccccc2)N2C[C@H](Cc3ccccc3)N(CCc3ccccc3)C2=S)cc1,.,1,.,.,.,.
